Assay results taken from ChEMBL document CHEMBL1125937, “Nucleosides and nucleotides. 100. 2'-C-cyano-2'-deoxy-1-beta-D-arabinofuranosyl-cytosine (CNDAC): design of a potential mechanism-based DNA-strand-breaking antineoplastic nucleoside” (J Med Chem, 1991).
Converted amounts (≈) assume the structure as drawn.

Assays:
Type in all cases: functional, cell-based
[1] = system: HOS-TE85; experiment: Inhibitory effect tested in vitro for the growth of Osteosarcoma MNNG-HOS cell line; settings: Homo sapiens
In short: (§1)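 MTT assay: tumor cells seeded at 1 × 10^4 per well, incubated 72 h with or without compound, then MTT added and OD 570 nm read. % inhibition = [1 − OD sample/OD control] × 100. IC50 is the concentration giving 50% inhibition of cell growth.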

[2] = system: SK-ES1; experiment: Inhibitory effect tested in vitro for the growth of Osteosarcoma SK-ES-1 cell line; settings: Homo sapiens; in short: as §1
[3] = system: MKN-7; experiment: Inhibitory effect tested in vitro for the growth of Stomach adenocarcinoma MKN-7 cell line; settings: Homo sapiens; in short: as §1
[4] = system: SW480; experiment: Inhibitory effect tested in vitro for the growth of colon adenocarcinoma SW-480 cell line; settings: Homo sapiens; in short: as §1
[5] = system: MKN-1; experiment: Inhibitory effect tested in vitro for the growth of Stomach adenocarcinoma MKN-1 cell line; settings: Homo sapiens; in short: as §1
[6] = system: QG-56; experiment: Inhibitory effect tested in vitro for the growth of Lung squamous-cell carcinoma QG-56 cell line; settings: Homo sapiens; in short: as §1
[7] = system: KHOS-321H; experiment: Inhibitory effect tested in vitro for the growth of Osteosarcoma KHOS-321H cell line; settings: Homo sapiens; in short: as §1
[8] = system: OST; experiment: Inhibitory effect tested in vitro for the growth of Osteosarcoma OST cell line; settings: Homo sapiens; in short: as §1
[9] = system: ST-KM-1; experiment: Inhibitory effect tested in vitro for the growth of Stomach adenocarcinoma ST-KM cell line; settings: Homo sapiens; in short: as §1
[10] = system: NUGC-4; experiment: Inhibitory effect tested in vitro for the growth of Stomach adenocarcinoma NUGC-4 cell line; settings: Homo sapiens; in short: as §1
[11] = system: MKN-28; experiment: Inhibitory effect tested in vitro for the growth of Stomach adenocarcinoma MKN- 28 cell line; settings: Homo sapiens; in short: as §1
[12] = system: PC-3; experiment: Inhibitory effect tested in vitro for the growth of Lung adenocarcinoma PC-3 cell line; settings: Homo sapiens; in short: as §1
[13] = system: PC-13; experiment: Inhibitory effect tested in vitro for the growth of Lung adenocarcinoma PC-13 cell line; settings: Homo sapiens, in the assay text read “Lung large-cell carcinoma” for “Lung adenocarcinoma”; in short: as §1
[14] = system: PC-8; experiment: Inhibitory effect tested in vitro for the growth of Lung adenocarcinoma PC-8 cell line; settings: Homo sapiens; in short: as §1
[15] = system: PC-9; experiment: Inhibitory effect tested in vitro for the growth of Lung adenocarcinoma PC-9 cell line; settings: Homo sapiens; in short: as §1

IC50 [2] [mg/L] | IC50 [3] [mg/L] | IC50 [4] [mg/L] | IC50 [5] [mg/L] | IC50 [11] [mg/L] | IC50 [12] [mg/L] | IC50 [15] [mg/L] | SMILES | IC50 [1] [mg/L] | IC50 [6] [mg/L] | IC50 [7] [mg/L] | IC50 [8] [mg/L] | IC50 [9] [mg/L] | IC50 [10] [mg/L] | IC50 [13] [mg/L] | IC50 [14] [mg/L]
2.2 (≈ 8.72 µM) | 1.4 (≈ 5.55 µM) | 0.27 (≈ 1.07 µM) | 2.1 (≈ 8.33 µM) | 1.7 (≈ 6.74 µM) | 5.6 (≈ 22.2 µM) | 4.4 (≈ 17.4 µM) | N#C[C@H]1[C@H](O)[C@@H](CO)O[C@H]1n1ccc(N)nc1=O [TAS-109] | 6.8 (≈ 27 µM) | 40 (≈ 159 µM) | 4.5 (≈ 17.8 µM) | 6.4 (≈ 25.4 µM) | 2.8 (≈ 11.1 µM) | 5.2 (≈ 20.6 µM) | > 100 | 4.6 (≈ 18.2 µM)
0.09 (≈ 0.37 µM) | – | > 100 | – | 4.5 (≈ 18.5 µM) | > 100 | 1.6 (≈ 6.58 µM) | Nc1ccn([C@@H]2O[C@H](CO)[C@@H](O)[C@H]2O)c(=O)n1 [CYTIDINE] | 2.6 (≈ 10.7 µM) | > 100 | 0.27 (≈ 1.11 µM) | > 100 | > 100 | > 100 | > 100 | 0.28 (≈ 1.15 µM)
